Experiments:
[1] = molecular target: T1, UDP-glucuronosyltransferase 2B7 (Homo sapiens, UniProt P16662); assay: Competitive inhibition of UGT2B7-catalyzed scopoletin glucuronidation; assay type: functional
T1 sequence (P16662 whole entry): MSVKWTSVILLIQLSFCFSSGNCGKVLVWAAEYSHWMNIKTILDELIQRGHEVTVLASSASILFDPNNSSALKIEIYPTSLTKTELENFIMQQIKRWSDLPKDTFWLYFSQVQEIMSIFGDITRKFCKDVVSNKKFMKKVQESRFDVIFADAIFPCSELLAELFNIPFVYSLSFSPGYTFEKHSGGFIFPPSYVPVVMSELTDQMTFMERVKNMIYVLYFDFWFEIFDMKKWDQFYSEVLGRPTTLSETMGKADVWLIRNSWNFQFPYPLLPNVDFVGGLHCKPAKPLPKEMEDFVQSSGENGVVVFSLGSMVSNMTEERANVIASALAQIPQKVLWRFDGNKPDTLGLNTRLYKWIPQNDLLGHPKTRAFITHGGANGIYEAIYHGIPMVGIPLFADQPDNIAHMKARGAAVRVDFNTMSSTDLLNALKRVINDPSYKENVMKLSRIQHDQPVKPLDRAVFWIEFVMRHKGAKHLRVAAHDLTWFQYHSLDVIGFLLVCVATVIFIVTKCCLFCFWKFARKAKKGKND
How it was run: (§1)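 Recombinant human UGT2B7 from baculovirus-infected insect cells, 0.1 µg/µL, in 5.0 mM phosphate (pH 7.4), 10 mM MgCl2 and 5.0 mM saccharic acid-1,4-lactone. Racemates were tested at three concentrations bracketing Kic estimated by Cheng-Prusoff. Scopoletin was 100–2000 µM. After 5 min preincubation at 37 °C, 5.0 mM UDPGlcA was added and the reaction ran 15 min. Glucuronide was read by HPLC fluorescence (ex 335/em 455 nm). Mechanism came from simultaneous nonlinear regression.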

[2] = molecular target: T1, UDP-glucuronosyltransferase 2B7; assay: Non competitive inhibition of UGT2B7-catalyzed scopoletin glucuronidation; assay type: functional; how it was run: as §1
[3] = molecular target: T2, UDP-glucuronosyltransferase 2B17 (Homo sapiens, UniProt O75795); assay: Competitive inhibition of UGT2B17-catalyzed scopoletin glucuronidation; assay type: functional
T2 sequence (O75795 whole entry): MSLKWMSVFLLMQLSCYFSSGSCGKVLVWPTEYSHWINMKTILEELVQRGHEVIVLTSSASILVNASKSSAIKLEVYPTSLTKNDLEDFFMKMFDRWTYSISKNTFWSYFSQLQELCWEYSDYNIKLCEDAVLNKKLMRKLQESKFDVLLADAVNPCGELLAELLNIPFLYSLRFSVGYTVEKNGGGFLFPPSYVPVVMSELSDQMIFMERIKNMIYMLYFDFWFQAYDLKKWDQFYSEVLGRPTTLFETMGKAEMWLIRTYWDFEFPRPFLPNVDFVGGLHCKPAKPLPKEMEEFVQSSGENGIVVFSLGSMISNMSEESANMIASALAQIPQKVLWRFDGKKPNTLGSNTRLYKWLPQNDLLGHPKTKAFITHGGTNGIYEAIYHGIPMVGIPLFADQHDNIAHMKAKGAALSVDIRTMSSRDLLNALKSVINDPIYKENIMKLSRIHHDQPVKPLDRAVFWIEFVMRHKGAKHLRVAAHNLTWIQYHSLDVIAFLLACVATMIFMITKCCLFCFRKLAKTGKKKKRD
How it was run: (§2)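 His-tagged human UGT2B17 expressed in insect cells, 0.1 µg/µL, in 5.0 mM phosphate (pH 7.4) with 10 mM MgCl2 and 5.0 mM saccharic acid-1,4-lactone. Initial velocities were taken at scopoletin 100, 250, 500, 1000 and 2000 µM, with racemic inhibitors at three levels bracketing Kic estimated by Cheng-Prusoff. UDPGlcA (5.0 mM final) started the reaction after 5 min preincubation at 37 °C; run 15 min. Scopoletin glucuronide was measured by HPLC fluorescence. Inhibition mechanism was fitted by simultaneous nonlinear regression.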

[4] = molecular target: T2, UDP-glucuronosyltransferase 2B17; assay: Non competitive inhibition of UGT2B17-catalyzed scopoletin glucuronidation; assay type: functional; how it was run: as §2
[5] = molecular target: T1, UDP-glucuronosyltransferase 2B7; assay: (§3) Inhibition of UGT2B7
UGT2B7 = molecular target: T3, UGT2B7 (Homo sapiens, UniProt P16662); assay: as §3; settings: human; read-out: Imax
T3 sequence (P16662 whole entry): T1 sequence (P16662 whole entry)

[6] = molecular target: T2, UDP-glucuronosyltransferase 2B17; assay: (§4) Inhibition of UGT2B17
How it was run: (§5)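 IC50 against UGT2B17-catalyzed glucuronidation of scopoletin, using His-tagged enzyme from insect cells at 0.1 µg/µL. Scopoletin was 300 µM (its Km) with inhibitor at 10–1000 µM. For poorly soluble aliphatic alcohols, inhibitor was 5–100 µM and scopoletin 50 µM. Buffer was 5.0 mM phosphate pH 7.4 with MgCl2 and saccharic lactone. UDPGlcA 5.0 mM; 15 min at 37 °C. Scopoletin glucuronide was read by HPLC fluorescence and fitted to the two-parameter Hill equation.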

UGT2B17 = molecular target: T4, UGT2B17 (Homo sapiens, UniProt O75795); assay: as §4; settings: human; read-out: Imax; how it was run: as §5
T4 sequence (O75795 whole entry): T2 sequence (O75795 whole entry)

SMILES	Ki [1]	Ki [2]	Ki [3]	Ki [4]	IC50 [5]	Emax (UGT2B7)	IC50 [6]	Emax (UGT2B17)
Cc1ccc2c(c1)C(O)CC2 (racemic)	301 µM	624 µM	427 µM	1440 µM				
O=[N+]([O-])c1ccc2c(c1)[C@@H](O)CCC2					651 µM	62.5%	305 µM	77.4%
COc1cccc2c1CCC[C@H]2O (racemic)					366 µM	76.5%	112 µM	88.9%
Cc1ccc2c(c1)[C@@H](O)CC2					540 µM	64.4%	728 µM	58.3%
C[C@H](O)c1cccc2ccccc12 (racemic)					214 µM	31.8%	537 µM	14.3%
O=[N+]([O-])c1ccc2c(c1)[C@H](O)CCC2 (racemic)					599 µM	61.9%	217 µM	83.5%
Cc1cc(C)c2c(c1)[C@@H](O)CCC2					166 µM	83.5%	98 µM	90.5%
C[C@H](O)c1c2ccccc2cc2ccccc12 (racemic)					532 µM	17.7%	606 µM	11.1%
C[C@@H](O)c1c2ccccc2cc2ccccc12					344 µM	19.8%	703 µM	13.1%
C[C@H](O)c1ccc2ccccc2c1 (racemic)							657 µM	9.12%
Cc1cc(C)c2c(c1)[C@H](O)CCC2 (racemic)					158 µM	85.7%	144 µM	87.8%
C[C@@H](O)c1cccc2ccccc12					130 µM	41.9%	389 µM	18.9%
Cc1ccc2c(c1)[C@H](O)CC2 (racemic)					394 µM	71.2%	489 µM	69.6%
Cc1cc(C)c2c(c1)C(O)CCC2 (racemic)	101 µM	192 µM	57.8 µM	190 µM				
C[C@@H](O)c1ccc2ccccc2c1							578 µM	16.7%
COc1ccc2c(c1)[C@H](O)CCC2 (racemic)					284 µM	80.4%	162 µM	84.7%
COc1ccc2c(c1)[C@@H](O)CCC2					351 µM	77.2%	216 µM	80.4%

Now from value to compound:

Ki [1]	Ki [2]	Ki [3]	Ki [4]	IC50 [5]	Emax (UGT2B7)	IC50 [6]	Emax (UGT2B17)	SMILES
113 µM	258 µM	201 µM	608 µM					Cc1ccc2c(c1)C(O)CCO2 (racemic)
				275 µM	77.1%	517 µM	65.3%	O[C@@H]1CCc2ccccc21
				317 µM	76%	682 µM	60.1%	Cc1cccc2c1CC[C@H]2O (racemic)
				179 µM	86.4%	608 µM	61.7%	Cc1cccc2c1CC[C@@H]2O
				518 µM	68.7%	319 µM	74.8%	O[C@H]1CCOc2ccccc21 (racemic)
				337 µM	73.6%	242 µM	78.8%	O[C@@H]1CCCc2ccccc21
				513 µM	67.3%	545 µM	63.4%	O[C@H]1CCc2ccccc21
				489 µM	67.8%	374 µM	76.1%	O[C@H]1CCCc2ccccc21
				182 µM	85%	325 µM	75.3%	Cc1ccc2c(c1)[C@@H](O)CCO2 (racemic)
				301 µM	80.2%	132 µM	89.1%	COc1cccc2c1CCC[C@@H]2O
				225 µM	83.5%	365 µM	72.6%	Cc1ccc2c(c1)[C@H](O)CCO2
				507 µM	65.8%	448 µM	69.3%	O[C@@H]1CCOc2ccccc21
